Measurements from ChEMBL document CHEMBL1240306, “Allosteric inhibitors of Bcr-abl-dependent cell proliferation” (Nat Chem Biol, 2006).

Columns and labels:
[1] = target: Insulin-like growth factor 1 receptor (Homo sapiens) (UniProt P08069); assay: Inhibition of human IGF-1R activity at 10 uM by radiometric assay
[2] = target: 5'-AMP-activated protein kinase catalytic subunit alpha-2 (Rattus norvegicus) (UniProt Q09137); settings: 10 uM
HL-60 = assay: Antiproliferative activity against human HL60 Bcr-abl negative cells assessed as cell viability after 48 hrs by MTT assay; type: functional, cell-based; settings: HL-60, 48 h
Procedure, shortened: (§1)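 Cells seeded at 0.3–0.6 × 10^6/ml in duplicate or triplicate with increasing compound (0.005–10 μM), 37 °C, 5% CO2, 48 h. Viability by MTT dye reduction, expressed as % growth of DMSO-treated cells; IC50 from dose-response curves. Ba/F3 lines carry geneticin selection (1 mg/ml) in RPMI-1640/10% FBS; parental Ba/F3 kept with 10 U/ml murine IL-3.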

[3] = target: Vascular endothelial growth factor receptor 3 (Homo sapiens) (UniProt P35916); assay: Inhibition of human Flt-4 activity at 10 uM by radiometric assay
[4] = Antiproliferative activity against mouse 32D Bcr-abl negative cells assessed as proliferation after 48 hrs by MTT assay
[5] = target: Serine/threonine-protein kinase 3 (Homo sapiens) (UniProt Q13188); settings: 10 uM
[6] = target: Serine/threonine-protein kinase Chk2 (Homo sapiens) (UniProt O96017); assay: Inhibition of human CHK2 activity at 10 uM by radiometric assay
[7] = Antiproliferation activity against mouse BA/F3 cells expressing Bcr-abl A334l mutant assessed as cell viability after 48 hrs by MTT assay; type: functional, cell-based; settings: BaF3, 48 h, in the assay text read “A344L” for “A334l”; procedure, shortened: as §1
K562 = assay: Antiproliferative activity against human K562 expressing Bcr-abl assessed as proliferation after 48 hrs by MTT assay; type: functional, cell-based; settings: K562, 48 h; procedure, shortened: as §1
[8] = target: Insulin receptor (Homo sapiens) (UniProt P06213); assay: Inhibition of human IR activity at 10 uM by radiometric assay
[9] = target: Tyrosine-protein kinase Fes/Fps (Homo sapiens) (UniProt P07332); assay: Inhibition of human Fes activity at 10 uM by radiometric assay
[10] = Cytotoxic activity against mouse 32D cells transfected with p210 Bcr-abl; type: cell-based
[11] = target: Tyrosine-protein kinase CSK (Homo sapiens) (UniProt P41240); assay: Inhibition of human CSK activity at 10 uM by radiometric assay
[12] = target: Protein kinase C alpha type (Homo sapiens) (UniProt P17252); assay: Inhibition of human PKCalpha activity at 10 uM by radiometric assay
[13] = Antiproliferation activity against mouse BA/F3 cells expressing Bcr-abl A337N mutant assessed as cell viability after 48 hrs by MTT assay; type: functional, cell-based; settings: BaF3, 48 h; procedure, shortened: as §1
[14] = Antiproliferative activity against human SUP-B15 expressing Bcr-abl assessed as proliferation after 48 hrs by MTT assay; type: functional; settings: SUP-B15, 48 h; procedure, shortened: as §1
[15] = target: Cytoplasmic tyrosine-protein kinase BMX (Homo sapiens) (UniProt P51813); assay: Inhibition of human Bmx activity at 10 uM by radiometric assay
[16] = target: MAP kinase-activated protein kinase 2 (Homo sapiens) (UniProt P49137); assay: Inhibition of human MAPKAP-K2 activity at 10 uM by radiometric assay
[17] = target: Casein kinase II subunit alpha (Homo sapiens) (UniProt P68400); assay: Inhibition of human CK2 activity at 10 uM by radiometric assay
[18] = target: Angiopoietin-1 receptor (Homo sapiens) (UniProt Q02763); assay: Inhibition of human Tie2 activity at 10 uM by radiometric assay
[19] = target: Vascular endothelial growth factor receptor 2 (Homo sapiens) (UniProt P35968); assay: Inhibition of human KDR activity at 10 uM by radiometric assay
[20] = target: Ribosomal protein S6 kinase alpha-1 (Homo sapiens) (UniProt Q15418); assay: Inhibition of human Rsk1 activity at 10 uM by radiometric assay
[21] = target: RAC-alpha serine/threonine-protein kinase (Homo sapiens) (UniProt P31749); assay: Inhibition of human PKBalpha activity at 10 uM by radiometric assay
[22] = Antiproliferation activity against mouse BA/F3 cells expressing Bcr-abl assessed as cell viability after 48 hrs by MTT assay; type: functional, cell-based; settings: BaF3, 48 h; procedure, shortened: as §1
[23] = Antiproliferative activity against human M07e Bcr-abl negative cells expressing stem cell factor assessed as proliferation after 48 hrs by MTT assay; type: functional, cell-based; settings: M-07e
Procedure, shortened: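 Human megakaryoblastic Mo7e cells grown in RPMI-1640, 20% FBS, with either 5 ng/ml human GM-CSF or 200 ng/ml stem cell factor (c-kit-driven growth). Compound up to 10 μM, 48 h at 37 °C; viability read by MTT reduction relative to DMSO-treated cells.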

[24] = target: Serine/threonine-protein kinase D2 (Homo sapiens) (UniProt Q9BZL6); assay: Inhibition of human PKD2 activity at 10 uM by radiometric assay
[25] = Antiproliferative activity against mouse BA/F3 Bcr-abl negative cells expressing FIt3-ITD kinase assessed as proliferation after 48 hrs by MTT assay; type: functional, cell-based; settings: BaF3, 48 h; procedure, shortened: as §1
[26] = Antiproliferative activity against mouse BA/F3 Bcr-abl negative cells expressing TPR-MET kinase assessed as proliferation after 48 hrs by MTT assay; type: functional, cell-based; settings: BaF3, 48 h; procedure, shortened: as §1
[27] = target: cAMP-dependent protein kinase catalytic subunit beta (Homo sapiens) (UniProt P22694); settings: 10 uM
[28] = target: BDNF/NT-3 growth factors receptor (Homo sapiens) (UniProt Q16620); assay: Inhibition of human TrkB activity at 10 uM by radiometric assay
[29] = target: Aurora kinase A (Homo sapiens) (UniProt O14965); assay: Inhibition of human aurora-A activity at 10 uM by radiometric assay
[30] = target: Mast/stem cell growth factor receptor Kit (Homo sapiens) (UniProt P10721); assay: Inhibition of human c-kit activity at 10 uM by radiometric assay
[31] = target: Serine/threonine-protein kinase Nek2 (Homo sapiens) (UniProt P51955); assay: Inhibition of human NEK2 activity at 10 uM by radiometric assay
[32] = target: Mitogen-activated protein kinase 9 (Homo sapiens) (UniProt P45984); assay: Inhibition of human JNK2alpha2 activity at 10 uM by radiometric assay
[33] = Antiproliferative activity against mouse BA/F3 Bcr-abl negative cells expressing Tel-PDGFRbeta kinase assessed as proliferation after 48 hrs by MTT assay; type: functional, cell-based; settings: BaF3, 48 h; procedure, shortened: as §1
[34] = target: Mitogen-activated protein kinase 12 (Homo sapiens) (UniProt P53778); assay: Inhibition of human SAPK3 activity at 10 uM by radiometric assay
[35] = target: Mitogen-activated protein kinase 1 (Homo sapiens) (UniProt P28482); assay: Inhibition of human MAPK1 activity at 10 uM by radiometric assay
[36] = Antiproliferative activity against mouse 32D cells transfected with p210 cells expressing Bcr-abl assessed as proliferation after 48 hrs by MTT assay; type: cell-based

Angiopoietin-1 receptor (Homo sapiens), sequence (Q02763 whole entry): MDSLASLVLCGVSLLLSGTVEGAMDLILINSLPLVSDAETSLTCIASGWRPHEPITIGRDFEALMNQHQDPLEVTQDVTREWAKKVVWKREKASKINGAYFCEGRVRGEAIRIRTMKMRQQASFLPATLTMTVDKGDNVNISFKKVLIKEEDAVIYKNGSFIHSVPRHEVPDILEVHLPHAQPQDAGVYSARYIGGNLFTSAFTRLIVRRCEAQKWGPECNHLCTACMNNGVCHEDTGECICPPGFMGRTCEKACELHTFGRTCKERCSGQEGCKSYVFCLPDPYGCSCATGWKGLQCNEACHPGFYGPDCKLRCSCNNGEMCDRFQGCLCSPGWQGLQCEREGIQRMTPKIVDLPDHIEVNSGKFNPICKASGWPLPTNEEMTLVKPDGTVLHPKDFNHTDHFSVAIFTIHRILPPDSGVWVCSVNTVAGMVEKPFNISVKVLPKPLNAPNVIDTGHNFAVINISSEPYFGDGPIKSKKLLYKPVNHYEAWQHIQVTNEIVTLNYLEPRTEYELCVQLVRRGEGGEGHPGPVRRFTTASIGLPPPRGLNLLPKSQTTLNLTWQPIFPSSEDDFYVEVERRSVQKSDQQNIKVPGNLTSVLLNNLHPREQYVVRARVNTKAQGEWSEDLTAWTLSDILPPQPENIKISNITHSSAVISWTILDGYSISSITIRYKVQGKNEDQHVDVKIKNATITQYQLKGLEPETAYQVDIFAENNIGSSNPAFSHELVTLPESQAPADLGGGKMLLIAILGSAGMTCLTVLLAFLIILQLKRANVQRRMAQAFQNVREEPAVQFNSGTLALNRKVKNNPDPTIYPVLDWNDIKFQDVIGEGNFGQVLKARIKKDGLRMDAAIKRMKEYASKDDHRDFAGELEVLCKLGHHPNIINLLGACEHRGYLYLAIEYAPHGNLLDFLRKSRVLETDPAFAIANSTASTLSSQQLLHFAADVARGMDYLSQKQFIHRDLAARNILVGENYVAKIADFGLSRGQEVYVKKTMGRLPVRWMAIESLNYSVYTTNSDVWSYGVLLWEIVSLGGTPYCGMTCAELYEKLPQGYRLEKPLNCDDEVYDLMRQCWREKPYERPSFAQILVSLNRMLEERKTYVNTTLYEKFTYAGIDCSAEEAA
Insulin receptor (Homo sapiens), sequence (P06213 28-758 limits assumed): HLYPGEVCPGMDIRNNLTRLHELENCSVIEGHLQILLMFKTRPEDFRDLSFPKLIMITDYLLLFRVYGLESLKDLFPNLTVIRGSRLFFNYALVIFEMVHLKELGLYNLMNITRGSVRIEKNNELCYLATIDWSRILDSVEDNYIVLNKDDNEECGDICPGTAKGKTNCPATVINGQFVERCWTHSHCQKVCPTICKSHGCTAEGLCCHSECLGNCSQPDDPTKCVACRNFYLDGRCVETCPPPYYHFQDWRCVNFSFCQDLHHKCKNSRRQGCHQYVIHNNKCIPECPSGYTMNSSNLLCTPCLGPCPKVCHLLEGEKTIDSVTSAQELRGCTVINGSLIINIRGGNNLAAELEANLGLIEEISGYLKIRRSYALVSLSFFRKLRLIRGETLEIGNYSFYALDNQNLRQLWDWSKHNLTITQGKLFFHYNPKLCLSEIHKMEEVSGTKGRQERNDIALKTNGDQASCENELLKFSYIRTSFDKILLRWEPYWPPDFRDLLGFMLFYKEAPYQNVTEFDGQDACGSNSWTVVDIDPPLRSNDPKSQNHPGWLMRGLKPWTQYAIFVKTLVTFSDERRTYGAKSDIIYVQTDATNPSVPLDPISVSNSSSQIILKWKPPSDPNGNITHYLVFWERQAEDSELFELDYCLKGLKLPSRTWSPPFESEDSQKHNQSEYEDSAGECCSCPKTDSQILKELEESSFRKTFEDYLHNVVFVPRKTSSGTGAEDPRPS
Insulin receptor (Homo sapiens), sequence (P06213 763-1382 limits assumed): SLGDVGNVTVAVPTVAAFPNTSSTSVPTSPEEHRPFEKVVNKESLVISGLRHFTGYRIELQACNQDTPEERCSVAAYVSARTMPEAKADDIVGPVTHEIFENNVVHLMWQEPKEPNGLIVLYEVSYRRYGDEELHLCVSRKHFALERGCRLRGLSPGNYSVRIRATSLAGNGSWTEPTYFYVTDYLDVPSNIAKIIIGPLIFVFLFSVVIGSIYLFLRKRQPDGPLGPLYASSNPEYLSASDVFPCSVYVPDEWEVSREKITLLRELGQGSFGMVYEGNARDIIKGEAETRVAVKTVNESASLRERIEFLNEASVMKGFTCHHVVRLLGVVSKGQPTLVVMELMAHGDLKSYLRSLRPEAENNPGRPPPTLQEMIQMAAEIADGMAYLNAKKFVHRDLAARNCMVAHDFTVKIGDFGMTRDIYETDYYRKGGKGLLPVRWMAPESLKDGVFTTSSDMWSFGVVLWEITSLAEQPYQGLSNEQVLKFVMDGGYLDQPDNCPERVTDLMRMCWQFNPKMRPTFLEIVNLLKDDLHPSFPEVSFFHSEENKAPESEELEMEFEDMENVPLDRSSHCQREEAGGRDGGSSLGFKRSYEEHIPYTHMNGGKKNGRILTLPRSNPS
Serine/threonine-protein kinase D2 (Homo sapiens), sequence (Q9BZL6 whole entry): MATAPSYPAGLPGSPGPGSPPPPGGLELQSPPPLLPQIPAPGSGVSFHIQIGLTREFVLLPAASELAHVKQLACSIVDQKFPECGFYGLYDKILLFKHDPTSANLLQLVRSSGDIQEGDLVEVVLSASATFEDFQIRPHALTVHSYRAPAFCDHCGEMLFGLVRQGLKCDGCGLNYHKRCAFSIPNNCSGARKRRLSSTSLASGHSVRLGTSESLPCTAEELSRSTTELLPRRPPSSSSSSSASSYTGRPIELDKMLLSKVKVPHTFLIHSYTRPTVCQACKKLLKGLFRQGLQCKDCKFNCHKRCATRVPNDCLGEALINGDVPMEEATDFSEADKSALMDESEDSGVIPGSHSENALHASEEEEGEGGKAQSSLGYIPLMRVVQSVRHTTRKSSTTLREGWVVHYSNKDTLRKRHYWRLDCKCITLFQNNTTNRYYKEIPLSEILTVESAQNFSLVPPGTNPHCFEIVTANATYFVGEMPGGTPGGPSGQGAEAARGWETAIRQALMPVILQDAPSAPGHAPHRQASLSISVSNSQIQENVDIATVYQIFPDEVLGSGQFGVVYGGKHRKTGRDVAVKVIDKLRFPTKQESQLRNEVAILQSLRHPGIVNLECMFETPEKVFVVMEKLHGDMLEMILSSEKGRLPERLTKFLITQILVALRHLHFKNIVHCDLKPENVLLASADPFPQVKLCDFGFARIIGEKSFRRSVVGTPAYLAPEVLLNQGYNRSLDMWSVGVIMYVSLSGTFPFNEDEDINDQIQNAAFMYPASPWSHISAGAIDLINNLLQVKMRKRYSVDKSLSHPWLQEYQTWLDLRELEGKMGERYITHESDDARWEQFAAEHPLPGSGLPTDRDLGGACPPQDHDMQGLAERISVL
Serine/threonine-protein kinase Chk2 (Homo sapiens), sequence (O96017 whole entry): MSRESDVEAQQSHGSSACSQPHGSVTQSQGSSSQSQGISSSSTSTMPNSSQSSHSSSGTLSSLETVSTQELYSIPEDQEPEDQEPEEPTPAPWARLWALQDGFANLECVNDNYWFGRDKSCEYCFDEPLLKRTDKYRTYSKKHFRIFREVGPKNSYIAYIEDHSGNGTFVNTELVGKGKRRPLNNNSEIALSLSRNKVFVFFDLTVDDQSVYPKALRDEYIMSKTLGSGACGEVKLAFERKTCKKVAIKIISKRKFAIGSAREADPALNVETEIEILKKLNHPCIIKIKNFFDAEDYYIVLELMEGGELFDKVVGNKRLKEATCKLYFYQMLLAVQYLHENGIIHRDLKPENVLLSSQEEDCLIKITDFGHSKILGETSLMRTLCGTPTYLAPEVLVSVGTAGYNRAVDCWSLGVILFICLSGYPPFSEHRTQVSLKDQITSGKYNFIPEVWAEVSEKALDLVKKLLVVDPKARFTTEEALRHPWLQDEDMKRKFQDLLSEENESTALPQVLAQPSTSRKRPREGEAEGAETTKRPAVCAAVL
Mitogen-activated protein kinase 9 (Homo sapiens), sequence (P45984 whole entry, looked up): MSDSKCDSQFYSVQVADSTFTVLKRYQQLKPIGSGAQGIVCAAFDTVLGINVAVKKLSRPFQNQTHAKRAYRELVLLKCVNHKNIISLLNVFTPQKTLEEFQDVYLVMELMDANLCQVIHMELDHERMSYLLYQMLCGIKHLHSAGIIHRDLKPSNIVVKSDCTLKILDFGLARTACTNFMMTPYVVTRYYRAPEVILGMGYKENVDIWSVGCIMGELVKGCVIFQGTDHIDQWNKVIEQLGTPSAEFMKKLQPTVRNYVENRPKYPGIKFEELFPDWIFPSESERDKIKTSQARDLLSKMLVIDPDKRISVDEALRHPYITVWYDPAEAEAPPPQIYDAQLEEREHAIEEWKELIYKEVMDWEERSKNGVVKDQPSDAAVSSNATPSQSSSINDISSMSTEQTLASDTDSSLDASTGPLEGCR
Mitogen-activated protein kinase 12 (Homo sapiens), sequence (P53778 whole entry): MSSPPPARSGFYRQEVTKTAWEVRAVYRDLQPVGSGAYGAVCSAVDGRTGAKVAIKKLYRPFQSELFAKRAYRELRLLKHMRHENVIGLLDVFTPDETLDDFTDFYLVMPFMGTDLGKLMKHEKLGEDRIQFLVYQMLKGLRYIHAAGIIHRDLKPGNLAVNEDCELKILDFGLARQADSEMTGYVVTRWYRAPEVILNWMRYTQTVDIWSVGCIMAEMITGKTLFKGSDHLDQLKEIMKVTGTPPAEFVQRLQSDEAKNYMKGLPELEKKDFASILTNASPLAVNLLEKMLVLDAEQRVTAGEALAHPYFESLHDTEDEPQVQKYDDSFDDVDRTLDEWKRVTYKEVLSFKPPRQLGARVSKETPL
Mitogen-activated protein kinase 1 (Homo sapiens), sequence (P28482 whole entry): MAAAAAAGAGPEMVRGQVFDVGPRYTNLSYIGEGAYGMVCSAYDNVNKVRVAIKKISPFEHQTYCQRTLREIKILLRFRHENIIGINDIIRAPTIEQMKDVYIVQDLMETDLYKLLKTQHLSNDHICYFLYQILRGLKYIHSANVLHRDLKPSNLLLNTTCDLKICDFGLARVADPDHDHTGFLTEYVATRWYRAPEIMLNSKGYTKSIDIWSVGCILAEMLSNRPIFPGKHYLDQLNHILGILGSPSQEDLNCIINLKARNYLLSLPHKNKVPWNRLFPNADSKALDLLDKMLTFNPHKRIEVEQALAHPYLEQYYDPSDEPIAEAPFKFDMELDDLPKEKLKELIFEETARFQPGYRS

Compound: NC(=O)c1cccc(-c2cc(Nc3ccc(OC(F)(F)F)cc3)ncn2)c1
- inhibition [1]: 28%
- inhibition [2]: 0%
- IC50 (HL-60): > 10 µM
- inhibition [3]: 30%
- IC50 [4]: > 10 µM
- inhibition [5]: 0%
- inhibition [6]: 0%
- IC50 [7]: 2370 nM
- IC50 (K562): 273 nM
- inhibition [8]: 26%
- inhibition [9]: 7%
- IC50 [10]: 138 nM
- inhibition [11]: 0%
- inhibition [12]: 0%
- IC50 [13]: > 10000 nM
- IC50 [14]: 268 nM
- inhibition [15]: 7%
- inhibition [16]: 0%
- inhibition [17]: 0%
- inhibition [18]: 2%
- inhibition [19]: 23%
- inhibition [20]: 0%
- inhibition [21]: 7%
- IC50 [22]: 138 nM
- IC50 [23]: > 10000 nM
- inhibition [24]: 55%
- IC50 [25]: > 10 µM
- IC50 [26]: > 10 µM
- inhibition [27]: 0%
- inhibition [28]: 4%
- inhibition [29]: 19%
- inhibition [30]: 39%
- inhibition [31]: 3%
- inhibition [32]: 14%
- IC50 [33]: > 10000 nM
- inhibition [34]: 0%
- inhibition [35]: 40%
- IC50 [36]: 187 nM

Compound: Cc1ccc(NC(=O)c2ccc(CN3CCN(C)CC3)cc2)cc1Nc1nccc(-c2cccnc2)n1 [IMATINIB]
- inhibition [1]: 17%
- inhibition [2]: 1%
- IC50 (HL-60): > 10 µM
- inhibition [3]: 79%
- IC50 [4]: > 10 µM
- inhibition [5]: 15%
- inhibition [6]: 17%
- IC50 [7]: 962 nM
- IC50 (K562): 109 nM
- inhibition [8]: 2%
- inhibition [9]: 62%
- IC50 [10]: 190 nM
- inhibition [11]: 2%
- inhibition [12]: 17%
- IC50 [13]: 339 nM
- IC50 [14]: 111 nM
- inhibition [15]: 27%
- inhibition [16]: 19%
- inhibition [17]: 17%
- inhibition [18]: 66%
- inhibition [19]: 22%
- inhibition [20]: 58%
- inhibition [21]: 46%
- IC50 [22]: 190 nM
- IC50 [23]: 257 nM
- inhibition [24]: 11%
- IC50 [25]: > 10 µM
- IC50 [26]: > 10 µM
- inhibition [27]: 1%
- inhibition [28]: 34%
- inhibition [29]: 16%
- inhibition [30]: 88%
- inhibition [31]: 7%
- inhibition [32]: 10%
- IC50 [33]: 27 nM
- inhibition [34]: 7%
- inhibition [35]: 4%
- IC50 [36]: 112 nM
